Laboratory results as given in ChEMBL document CHEMBL5247578, “Effective synthesis of benzimidazoles-imidazo[1,2-a]pyrazine conjugates: A comparative study of mono-and bis-benzimidazoles for antitumor activity” (Eur J Med Chem, 2019).

Experiments:
[1] = tested on: NCI-H226; assay: Antiproliferative activity against human NCI-H226 cells assessed as cell growth at 0.0000001 M incubated for 48 hrs by SRB assay relative to control; format: functional; details: dose 100 nM, read-out: Activity
[2] = tested on: T47D; assay: Antiproliferative activity against human T47D cells assessed as cell growth at 0.00000001 M incubated for 48 hrs by SRB assay relative to control; format: functional; details: dose 10 nM, read-out: Activity
[3] = tested on: EKVX; assay: Antiproliferative activity against human EKVX cells assessed as cell growth inhibition by measuring lethal concentration incubated for 48 hrs by sulforhodamine B assay; format: functional; details: read-out: LC50 (the source's name)
[4] = tested on: Hs-578T; assay: Antiproliferative activity against human Hs-578T cells assessed as cell growth at 0.00000001 M incubated for 48 hrs by SRB assay relative to control; format: functional; details: dose 10 nM, read-out: Activity
Procedure, shortened: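 NCI-60 five-dose mode, 10^-4 to 10^-8 M in 10-fold steps. RPMI 1640, 5% FBS, 2 mM L-glutamine; 24 h preincubation, then 48 h drug exposure at 37 °C. Stocks in DMSO at 400× the top concentration, diluted in medium with gentamicin. TCA fixation, SRB staining, absorbance at 515 nm. Percent growth from time-zero (Tz), control (C) and test (Ti) readings.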

[5] = tested on: NCI-H23; assay: Growth inhibition against human NCI-H23 cells incubated for 48 hrs by sulforhodamine B assay; format: functional
[6] = tested on: UACC-257; assay: Antiproliferative activity against human UACC-257 cells assessed as cell growth at 0.000001 M incubated for 48 hrs by SRB assay relative to control; format: functional; details: read-out: Activity
[7] = tested on: OVCAR-8; assay: Antiproliferative activity against human OVCAR-8 cells assessed as cell growth inhibition by measuring lethal concentration incubated for 48 hrs by sulforhodamine B assay; format: functional; details: read-out: LC50 (the source's name)
[8] = tested on: Malme-3M; assay: Antiproliferative activity against human Malme-3M cells assessed as cell growth at 0.0000001 M incubated for 48 hrs by SRB assay relative to control; format: functional; details: dose 100 nM, read-out: Activity
[9] = tested on: UO-31; assay: Antiproliferative activity against human UO-31 cells assessed as cell growth inhibition by measuring lethal concentration incubated for 48 hrs by sulforhodamine B assay; format: functional; details: read-out: LC50 (the source's name)
Procedure, shortened: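 NCI-60 five-dose screen (10^-4 to 10^-8 M, 10-fold dilutions; DMSO stocks). Cells in RPMI 1640 with 5% FBS and 2 mM L-glutamine, preincubated 24 h, then exposed 48 h at 37 °C, 5% CO2. Fixed with cold TCA, stained with 0.4% SRB, absorbance read at 515 nm. Time-zero plates used as reference. LC50 taken from [(Ti-Tz)/Tz]×100 […].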

[10] = tested on: HOP-92; assay: Antiproliferative activity against human HOP-92 cells assessed as cell growth inhibition by measuring lethal concentration incubated for 48 hrs by sulforhodamine B assay; format: functional; details: read-out: LC50 (the source's name)
[11] = tested on: IGROV-1; assay: Antiproliferative activity against human IGROV-1 cells assessed as cell growth inhibition by measuring lethal concentration incubated for 48 hrs by sulforhodamine B assay; format: functional; details: read-out: LC50 (the source's name)
[12] = tested on: SN12C; assay: Antiproliferative activity against human SN12C cells assessed as cell growth at 0.00000001 M incubated for 48 hrs by SRB assay relative to control; format: functional; details: dose 10 nM, read-out: Activity
[13] = tested on: HL-60; assay: Antiproliferative activity against human HL-60 cells assessed as cell growth at 0.0000001 M incubated for 48 hrs by SRB assay relative to control; format: functional; details: dose 100 nM, read-out: Activity
Procedure, shortened: (§1)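 NCI-60 five-dose screen (10^-4 to 10^-8 M). Cells grown in RPMI 1640 with 5% FBS and 2 mM L-glutamine, plated at 5,000-40,000 cells/well and preincubated 24 h. Drug given from DMSO stock, then 48 h at 37 °C, 5% CO2. For adherent lines, cells fixed with cold TCA, SRB-stained and read at 515 nm. Percent growth taken against time-zero and untreated control.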

[14] = tested on: M14; assay: Antiproliferative activity against human M14 cells assessed as cell growth inhibition by measuring lethal concentration incubated for 48 hrs by sulforhodamine B assay; format: functional; details: read-out: LC50 (the source's name)
[15] = target: Albumin (Bos taurus, UniProt P02769); assay: Binding affinity to bovine serum albumin assessed as quenching constant by fluorescence spectroscopic method; details: cattle
Chain of Albumin (P02769 whole entry): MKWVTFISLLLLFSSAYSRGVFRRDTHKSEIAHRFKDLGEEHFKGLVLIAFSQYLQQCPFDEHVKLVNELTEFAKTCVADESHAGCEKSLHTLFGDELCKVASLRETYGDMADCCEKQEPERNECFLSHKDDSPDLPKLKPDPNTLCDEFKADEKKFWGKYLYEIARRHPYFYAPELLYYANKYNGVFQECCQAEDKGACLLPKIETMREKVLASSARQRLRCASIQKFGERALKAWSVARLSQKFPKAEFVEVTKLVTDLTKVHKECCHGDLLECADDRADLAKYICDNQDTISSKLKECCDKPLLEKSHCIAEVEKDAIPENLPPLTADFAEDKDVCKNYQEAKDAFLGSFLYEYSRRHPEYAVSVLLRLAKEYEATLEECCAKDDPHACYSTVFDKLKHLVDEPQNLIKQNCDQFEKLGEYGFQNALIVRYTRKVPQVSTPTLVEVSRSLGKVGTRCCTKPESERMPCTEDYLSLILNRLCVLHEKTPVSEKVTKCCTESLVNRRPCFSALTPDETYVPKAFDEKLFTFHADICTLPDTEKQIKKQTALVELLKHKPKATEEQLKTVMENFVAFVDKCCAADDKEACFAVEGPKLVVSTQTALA

[16] = tested on: HOP-62; assay: Antiproliferative activity against human HOP-62 cells assessed as cell growth at 0.00001 M incubated for 48 hrs by SRB assay relative to control; format: functional; details: read-out: Activity; procedure, shortened: as §1
[17] = tested on: A498; assay: Antiproliferative activity against human A498 cells assessed as cell growth at 0.00001 M incubated for 48 hrs by SRB assay relative to control; format: functional; details: read-out: Activity
Procedure, shortened: (§2)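 NCI-60 five-dose screen over 10^-4–10^-8 M (10-fold dilutions). Cells grown in RPMI 1640 with 5% FBS and 2 mM L-glutamine, seeded at 5,000–40,000 cells/well and preincubated 24 h. Drug from DMSO stock, 48 h at 37 °C, 5% CO2. Adherent cells TCA-fixed and stained with 0.4% SRB; A515 read. Percent growth = (Ti−Tz)/(C−Tz)×100, or (Ti−Tz)/Tz×100 when Ti<Tz.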

[18] = tested on: TK-10; assay: Growth inhibition against human TK-10 cells assessed as total growth inhibitory concentration incubated for 48 hrs by sulforhodamine B assay; format: functional
[19] = tested on: NCI-H460; assay: Antiproliferative activity against human NCI-H460 cells assessed as cell growth at 0.0000001 M incubated for 48 hrs by SRB assay relative to control; format: functional; details: dose 100 nM, read-out: Activity
[20] = tested on: A498; assay: Antiproliferative activity against human A498 cells assessed as cell growth at 0.0000001 M incubated for 48 hrs by SRB assay relative to control; format: functional; details: dose 100 nM, read-out: Activity; procedure, shortened: as §2
[21] = tested on: ACHN; assay: Growth inhibition against human ACHN cells assessed as total growth inhibitory concentration incubated for 48 hrs by sulforhodamine B assay; format: functional
[22] = tested on: TK-10; assay: Antiproliferative activity against human TK-10 cells assessed as cell growth at 0.00000001 M incubated for 48 hrs by SRB assay relative to control; format: functional; details: dose 10 nM, read-out: Activity
[23] = tested on: IGROV-1; assay: Antiproliferative activity against human IGROV-1 cells assessed as cell growth at 0.000001 M incubated for 48 hrs by SRB assay relative to control; format: functional; details: read-out: Activity
[24] = tested on: SNB-19; assay: Antiproliferative activity against human SNB-19 cells assessed as cell growth at 0.00000001 M incubated for 48 hrs by SRB assay relative to control; format: functional; details: dose 10 nM, read-out: Activity
[25] = tested on: NCI-H322M; assay: Growth inhibition against human NCI-H322M cells incubated for 48 hrs by sulforhodamine B assay; format: functional
[26] = tested on: SK-OV-3; assay: Antiproliferative activity against human SK-OV-3 cells assessed as cell growth at 0.00000001 M incubated for 48 hrs by SRB assay relative to control; format: functional; details: dose 10 nM, read-out: Activity
[27] = tested on: HEK293; assay: Cytotoxicity against human HEK293 cells assessed as reduction in cell viability at 0.0000001 M incubated for 48 hrs by MTT colorimetric assay relative to control; format: toxicity, cell-based; details: hek293, 48 h, 0.1 µM, dose 100 nM
[28] = tested on: SF-268; assay: Growth inhibition against human SF-268 cells assessed as total growth inhibitory concentration incubated for 48 hrs by sulforhodamine B assay; format: functional
[29] = tested on: SK-MEL-28; assay: Growth inhibition against human SK-MEL-28 cells incubated for 48 hrs by sulforhodamine B assay; format: functional
[30] = tested on: DU-145; assay: Antiproliferative activity against human DU-145 cells assessed as cell growth at 0.0001 M incubated for 48 hrs by SRB assay relative to control; format: functional; details: read-out: Activity; procedure, shortened: as §1

For `COc1ccc(-c2cn3ccnc3c(-c3ccc4ncn(C5CCCCC5)c4c3)n2)cc1`, the growth at 0.1 µM [1] was 96%, the growth at 0.01 µM [2] was 85% and the CC50 [3] was greater than 100 µM. The growth at 0.01 µM [4] was 106%, the GI50 [5] was 2.11 µM and the growth at 1 µM [6] was 69%. For the same molecule, the CC50 [7] was greater than 100 µM, the growth at 0.1 µM [8] was 95% and the CC50 [9] was greater than 100 µM. For the same molecule, the CC50 [10] was greater than 100 µM, the CC50 [11] was greater than 100 µM and the growth at 0.01 µM [12] was 97%. The growth at 0.1 µM [13] was 95%, the CC50 [14] was greater than 100 µM and the Kq [15] was 1.16 10^13/M/sec. For the same molecule, the growth at 10 µM [16] was -1%, the growth at 10 µM [17] was 8% and the TGI [18] was 68.9 µM. The growth at 0.1 µM [19] was 107%, the growth at 0.1 µM [20] was 92% and the TGI [21] was greater than 100 µM. The growth at 0.01 µM [22] was 88%, the growth at 1 µM [23] was 49% and the growth at 0.01 µM [24] was 107%. For the same molecule, the GI50 [25] was greater than 100 µM, the growth at 0.01 µM [26] was 87% and the Activity [27] was 14.79%. The TGI [28] was greater than 100 µM, the GI50 [29] was 2.1 µM and the growth at 100 µM [30] was 17%.
`c1ccc(Cn2cnc3ccc(-c4nc(-c5ccc6c(c5)ncn6C5CCCCC5)cn5ccnc45)cc32)cc1` was tested, and the growth at 0.1 µM [1] was 103%, the growth at 0.01 µM [2] was 86% and the CC50 [3] was greater than 100 µM. The growth at 0.01 µM [4] was 99%, the GI50 [5] was 1.88 µM and the growth at 1 µM [6] was 112%. For the same molecule, the CC50 [7] was greater than 100 µM, the growth at 0.1 µM [8] was 92% and the CC50 [9] was greater than 100 µM. It also gave a CC50 [10] of 5.5 µM, a CC50 [11] greater than 100 µM and a growth at 0.01 µM [12] of 102%. For the same molecule, the growth at 0.1 µM [13] was 113%, the CC50 [14] was greater than 100 µM and the Kq [15] was 1.14 10^13/M/sec. For the same molecule, the growth at 10 µM [16] was -15%, the growth at 10 µM [17] was -79% and the TGI [18] was greater than 100 µM. For the same molecule, the growth at 0.1 µM [19] was 108%, the growth at 0.1 µM [20] was 101% and the TGI [21] was greater than 100 µM. The growth at 0.01 µM [22] was 84%, the growth at 1 µM [23] was 73% and the growth at 0.01 µM [24] was 99%. For the same molecule, the GI50 [25] was 3.05 µM, the growth at 0.01 µM [26] was 84% and the Activity [27] was 13.6%. For the same molecule, the TGI [28] was greater than 100 µM, the GI50 [29] was 2.43 µM and the growth at 100 µM [30] was -8%.
